# In ChEMBL document CHEMBL1649147, “Antistaphylococcal activity of dihydrophthalazine antifolates, a family of novel antibacterial drugs” (2009):
# Columns and labels:
# Staphylococcus aureus [1] = test: Antibacterial activity against methicillin-resistant and vancomycin-resistant Staphylococcus aureus VRS1 after 15 passages by agar dilution method; format: functional
# Procedure, shortened: (§1)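 Daily serial passage for up to 50 days at 35°C for 24 h in 1 ml MHB. […] Each transfer used 10 µl from the tube nearest the MIC (1–2 dilutions below) with the same turbidity as the drug-free control. […] MICs were measured by agar dilution, with changes given as log2 steps.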
# [2] = system: Staphylococcus epidermidis; test: Antibacterial activity against methicillin-resistant coagulase-negative Staphylococcus epidermidis 345 by broth macrodilution method; format: functional
# [3] = system: Staphylococcus epidermidis; test: Antibacterial activity against coagulase-negative Staphylococcus epidermidis 345 after 10 passages in MBH without antibiotic by agar dilution method; format: functional
# Procedure, shortened: (§2)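 After drug-selective serial passage, selected clones were passaged 10 times in antibiotic-free MHB. MICs were then redetermined, and the change is expressed as log2 dilution steps.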
# Staphylococcus aureus [4] = test: Antibacterial activity against Staphylococcus aureus ATCC 43300 assessed as change in MIC by agar dilution method after serial passages in presence of antibiotic relative to control; format: functional
# Procedure, shortened: (§3)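 Serial passage under drug. Inoculum was ~1 × 10^6 CFU/ml from overnight MHA growth, in 1 ml MHB at 35°C for 24 h. Drug ranged from 4 log2 steps above to 3 log2 steps below the MIC. […] MIC change is given as log2 steps.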
# [5] = system: Staphylococcus epidermidis; test: Antibacterial activity against coagulase-negative Staphylococcus epidermidis 057 after 50 passages by agar dilution method; format: functional; procedure, shortened: as §3
# Staphylococcus aureus [6] = test: Antibacterial activity against vancomycin-resistant Staphylococcus aureus VRS1 by broth macrodilution method; format: functional
# Procedure, shortened: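 Michigan VRSA strain, one of 12 staphylococci later used in time-kill studies. MIC was determined by broth macrodilution and reported in μg/ml.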
# [7] = system: Staphylococcus epidermidis; test: Antibacterial activity against coagulase-negative Staphylococcus epidermidis 345 after 50 passages by agar dilution method; format: functional; procedure, shortened: as §3
# [8] = system: Staphylococcus epidermidis; test: Antibacterial activity against methicillin-susceptible coagulase-negative Staphylococcus epidermidis 051 after 50 passages by agar dilution method; format: functional
# Procedure, shortened: (§4)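 Daily serial passage for up to 50 days at 35°C for 24 h in 1 ml MHB. Each transfer used 10 µl from the tube nearest the MIC (1–2 dilutions below) with the same turbidity as the drug-free control. MICs were measured by agar dilution, with changes given as log2 steps.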
# [9] = system: Staphylococcus epidermidis; test: Antibacterial activity against methicillin-resistant coagulase-negative Staphylococcus epidermidis 225 by broth macrodilution method; format: functional
# [10] = system: coagulase-negative staphylococci; test: Antibacterial activity against methicillin-susceptible coagulase-negative staphylococci by agar dilution method
# [11] = system: Staphylococcus epidermidis; test: Antibacterial activity against methicillin-resistant, Linezolid non-susceptible coagulase-negative Staphylococcus epidermidis 345 after 50 passages by agar dilution method; format: functional; procedure, shortened: as §4
# [12] = system: Staphylococcus epidermidis; test: Antibacterial activity against methicillin-resistant coagulase-negative Staphylococcus epidermidis 197 after 50 passages by agar dilution method; format: functional; procedure, shortened: as §4
# Staphylococcus aureus [13] = test: Antibacterial activity against vancomycin-resistant Staphylococcus aureus VRS1 after 10 passages in MHB without antibiotic by agar dilution method; format: functional
# Procedure, shortened: (§5)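 Clones from the end of drug passage were transferred 10 times in MHB without antibiotic, then retested by agar dilution. MIC change is expressed as log2 dilution steps.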
# [14] = system: Staphylococcus epidermidis; test: Antibacterial activity against coagulase-negative Staphylococcus epidermidis 225 by agar dilution method; format: functional
# Procedure, shortened: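 MICs by agar dilution on Mueller-Hinton agar following CLSI guidelines. S. aureus ATCC 29213 and E. faecalis ATCC 29212 were run as quality controls with each set, and test-strain MICs were kept only if control MICs fell within acceptable ranges.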
# Staphylococcus aureus [15] = test: Antibacterial activity against vancomycin-resistant Staphylococcus aureus VRS1 assessed as change in MIC by agar dilution method after serial passages in the absence of antibiotic relative to control; format: functional; procedure, shortened: as §5
# [16] = system: Staphylococcus epidermidis; test: Antibacterial activity against methicillin-resistant, vancomycin-intermediate coagulase-negative Staphylococcus epidermidis 225 after 50 passages by agar dilution method; format: functional; procedure, shortened: as §1
# [17] = system: Staphylococcus epidermidis; test: Antibacterial activity against coagulase-negative Staphylococcus epidermidis 051 after 50 passages by agar dilution method; format: functional; procedure, shortened: as §3
# Staphylococcus aureus [18] = test: Antibacterial activity against methicillin-resistant Staphylococcus aureus 507 by broth macrodilution method; format: functional
# Staphylococcus aureus [19] = test: Antibacterial activity against methicillin-susceptible Staphylococcus aureus 505 by broth macrodilution method; format: functional
# [20] = system: Staphylococcus epidermidis; test: Antibacterial activity against methicillin-resistant coagulase-negative Staphylococcus epidermidis 197 by broth macrodilution method; format: functional
# [21] = system: Staphylococcus epidermidis; test: Antibacterial activity against coagulase-negative Staphylococcus epidermidis 225 assessed as change in MIC by agar dilution method after serial passages in presence of antibiotic relative to control; format: functional; procedure, shortened: as §3
# [22] = system: coagulase-negative staphylococci; test: Antibacterial activity against Tmp-susceptible coagulase-negative staphylococci by agar dilution method
# Staphylococcus aureus [23] = test: Antibacterial activity against vancomycin-resistant Staphylococcus aureus VRS1 assessed as change in MIC by agar dilution method after serial passages in presence of antibiotic relative to control; format: functional; procedure, shortened: as §1
# Staphylococcus aureus [24] = test: Antibacterial activity against Staphylococcus aureus 145 assessed as change in MIC by agar dilution method after serial passages in the absence of antibiotic relative to control; format: functional; procedure, shortened: as §2
# [25] = system: Staphylococcus epidermidis; test: Antibacterial activity against coagulase-negative Staphylococcus epidermidis 225 after 50 passages by agar dilution method; format: functional; procedure, shortened: as §3
# Staphylococcus aureus [26] = test: Antibacterial activity against Staphylococcus aureus 145 after 10 passages in MHB without antibiotic by agar dilution method; format: functional; procedure, shortened: as §2
# Staphylococcus aureus [27] = test: Antibacterial activity against methicillin-resistant and vancomycin-resistant Staphylococcus aureus VRS1 after 20 passages by agar dilution method; format: functional; procedure, shortened: as §1
# [28] = system: Staphylococcus epidermidis; test: Antibacterial activity against methicillin-susceptible coagulase-negative Staphylococcus epidermidis 051 after 38 passages by agar dilution method; format: functional; procedure, shortened: as §1
# Staphylococcus aureus [29] = test: Antibacterial activity against vancomycin-resistant Staphylococcus aureus VRS1 after 20 passages by agar dilution method; format: functional; procedure, shortened: as §1
# [30] = system: Staphylococcus epidermidis; test: Antibacterial activity against methicillin-resistant, Linezolid non-susceptible coagulase-negative Staphylococcus epidermidis 345 after 33 passages by agar dilution method; format: functional; procedure, shortened: as §1
# [31] = system: Staphylococcus epidermidis; test: Antibacterial activity against coagulase-negative Staphylococcus epidermidis 225 after 38 passages by agar dilution method; format: functional; procedure, shortened: as §3
# [32] = system: Staphylococcus epidermidis; test: Antibacterial activity against coagulase-negative Staphylococcus epidermidis 345 after 33 passages by agar dilution method; format: functional; procedure, shortened: as §3
# [33] = system: Staphylococcus epidermidis; test: Antibacterial activity against methicillin-susceptible coagulase-negative Staphylococcus epidermidis 057 after 15 passages by agar dilution method; format: functional; procedure, shortened: as §1
# [34] = system: Staphylococcus epidermidis; test: Antibacterial activity against coagulase-negative Staphylococcus epidermidis 051 after 38 passages by agar dilution method; format: functional; procedure, shortened: as §3
# [35] = system: Staphylococcus epidermidis; test: Antibacterial activity against coagulase-negative Staphylococcus epidermidis 057 after 15 passages by agar dilution method; format: functional; procedure, shortened: as §3
# [36] = system: Staphylococcus epidermidis; test: Antibacterial activity against methicillin-resistant, vancomycin-intermediate coagulase-negative Staphylococcus epidermidis 225 after 36 passages by agar dilution method; format: functional; procedure, shortened: as §1
# Staphylococcus aureus [37] = test: Antibacterial activity against methicillin-resistant Staphylococcus aureus 145 after 50 passages by agar dilution method; format: functional; procedure, shortened: as §3
# [38] = system: Staphylococcus epidermidis; test: Antibacterial activity against methicillin-susceptible coagulase-negative Staphylococcus epidermidis 057 after 23 passages by agar dilution method; format: functional; procedure, shortened: as §1
# [39] = system: Staphylococcus epidermidis; test: Antibacterial activity against coagulase-negative Staphylococcus epidermidis 057 after 23 passages by agar dilution method; format: functional; procedure, shortened: as §3
# Staphylococcus aureus [40] = test: Antibacterial activity against vancomycin-resistant Staphylococcus aureus VRS1 after 25 passages by agar dilution method; format: functional; procedure, shortened: as §1
# [41] = system: Staphylococcus epidermidis; test: Antibacterial activity against coagulase-negative Staphylococcus epidermidis 225 after 36 passages by agar dilution method; format: functional; procedure, shortened: as §3
# Staphylococcus aureus [42] = test: Antibacterial activity against Staphylococcus aureus 145 after 50 passages by agar dilution method; format: functional; procedure, shortened: as §3
smiles,measurement,setting,value
COc1ncc(C2c3ccccc3C=NN2C(=O)/C=C/c2cc(Cc3cnc(N)nc3N)cc(OC)c2OC)cn1 (stereo not given),MIC,Staphylococcus aureus [1],> 128 µg/mL
same,MIC,[2],0.06 µg/mL
same,MIC,[3],2 µg/mL
same,fold change (FC),Staphylococcus aureus [4],7
same,MIC,[5],128 µg/mL
same,MIC,Staphylococcus aureus [6],1 µg/mL
same,MIC,[7],16 µg/mL
same,MIC,[8],64 µg/mL
same,MIC,[9],0.25 µg/mL
same,MIC90,[10],0.06 µg/mL
same,MIC,[11],16 µg/mL
same,MIC,[12],1 µg/mL
same,MIC,Staphylococcus aureus [13],128 µg/mL
same,MIC,[14],0.25 µg/mL
same,fold change (FC),Staphylococcus aureus [15],-1
same,MIC,[16],128 µg/mL
same,MIC,[17],64 µg/mL
same,MIC,Staphylococcus aureus [18],0.06 µg/mL
same,MIC,Staphylococcus aureus [19],0.03 µg/mL
same,MIC,[20],0.008 µg/mL
same,fold change (FC),[21],9
same,MIC50,[22],0.016 µg/mL
same,MIC90,[22],0.03 µg/mL
same,fold change (FC),Staphylococcus aureus [23],9
same,fold change (FC),Staphylococcus aureus [24],-4
same,MIC,[25],128 µg/mL
same,MIC,Staphylococcus aureus [26],16 µg/mL
COc1cc(Cc2cnc(N)nc2N)cc(/C=C/C(=O)N2N=Cc3ccccc3C2c2cnc(N(C)C)nc2)c1OC (stereo not given),MIC,[2],0.06 µg/mL
same,MIC,[3],2 µg/mL
same,MIC,Staphylococcus aureus [27],> 128 µg/mL
same,MIC,[28],> 128 µg/mL
same,MIC,Staphylococcus aureus [29],> 128 µg/mL
same,fold change (FC),Staphylococcus aureus [4],5
same,MIC,Staphylococcus aureus [6],0.5 µg/mL
same,MIC,[9],0.125 µg/mL
same,MIC90,[10],0.03 µg/mL
same,MIC,[30],> 128 µg/mL
same,MIC,[31],> 128 µg/mL
same,MIC,[12],0.125 µg/mL
same,MIC,Staphylococcus aureus [13],> 128 µg/mL
same,MIC,[14],0.25 µg/mL
same,MIC,[32],> 128 µg/mL
same,MIC,[33],> 128 µg/mL
same,fold change (FC),Staphylococcus aureus [15],0
same,MIC,[34],> 128 µg/mL
same,MIC,Staphylococcus aureus [18],0.125 µg/mL
same,MIC,Staphylococcus aureus [19],0.125 µg/mL
same,MIC,[20],0.03 µg/mL
same,fold change (FC),[21],10
same,MIC50,[22],0.016 µg/mL
same,MIC90,[22],0.03 µg/mL
same,MIC,[35],> 128 µg/mL
same,fold change (FC),Staphylococcus aureus [23],10
same,fold change (FC),Staphylococcus aureus [24],0
same,MIC,Staphylococcus aureus [26],> 128 µg/mL
COc1cc(Cc2cnc(N)nc2N)cc(/C=C/C(=O)N2N=Cc3ccccc3C2c2cnc(N3CCOCC3)nc2)c1OC (stereo not given),MIC,[2],0.125 µg/mL
same,MIC,[3],2 µg/mL
same,fold change (FC),Staphylococcus aureus [4],5
same,MIC,Staphylococcus aureus [6],1 µg/mL
same,MIC,[7],4 µg/mL
same,MIC,[8],64 µg/mL
same,MIC,[9],0.25 µg/mL
same,MIC90,[10],0.06 µg/mL
same,MIC,[11],4 µg/mL
same,MIC,[36],> 128 µg/mL
same,MIC,[12],1 µg/mL
same,MIC,Staphylococcus aureus [13],> 128 µg/mL
same,MIC,[14],0.25 µg/mL
same,MIC,Staphylococcus aureus [37],128 µg/mL
same,fold change (FC),Staphylococcus aureus [15],0
same,MIC,[38],> 128 µg/mL
same,MIC,[17],64 µg/mL
same,MIC,Staphylococcus aureus [18],0.25 µg/mL
same,MIC,Staphylococcus aureus [19],0.03 µg/mL
same,MIC,[39],> 128 µg/mL
same,MIC,[20],0.06 µg/mL
same,MIC,Staphylococcus aureus [40],> 128 µg/mL
same,fold change (FC),[21],10
same,MIC50,[22],0.03 µg/mL
same,MIC90,[22],0.06 µg/mL
same,MIC,[41],> 128 µg/mL
same,MIC,Staphylococcus aureus [42],128 µg/mL
same,fold change (FC),Staphylococcus aureus [23],8
same,fold change (FC),Staphylococcus aureus [24],0
same,MIC,Staphylococcus aureus [26],128 µg/mL
